≈ marks a conversion by molar mass, not a printed value. Calls of active or inactive are those of the source. The calls are words filed in the database; no cut-off is given here.
Tests used:
Assay type in all cases: functional
[1] = Antioxidant activity assessed as nitric oxide scavenging activity at 75 ug/ml after 150 mins by Griess method relative to control
Summary of the method: (§1)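 NO was generated from sodium nitroprusside (10 mM) in phosphate buffer saline (0.2 M, pH 7.4). Compounds were added at […] and incubated 150 min at 25 °C. Percent scavenging was calculated from control (all reagents minus compound) and sample absorbances. Run in triplicate.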

[2] = tested on: Radical scavenging activity; assay: Antioxidant activity assessed as DPPH free radical scavenging activity at 75 ug/ml after 30 mins by spectrophotometric analysis relative to control
Summary of the method: (§2)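 Compounds in methanol at […] were mixed with 0.004% (w/v) methanolic DPPH. After 30 min at room temperature, absorbance was read at 517 nm against a blank. Percent inhibition was calculated from control (all reagents minus compound) and sample absorbances. Run in triplicate.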

[3] = Antioxidant activity assessed as hydrogen peroxide scavenging activity at 50 ug/ml relative to control
[4] = tested on: Radical scavenging activity; assay: Antioxidant activity assessed as DPPH free radical scavenging activity at 50 ug/ml after 30 mins by spectrophotometric analysis relative to control; summary of the method: as §2
[5] = tested on: Radical scavenging activity; assay: Antioxidant activity assessed as DPPH free radical scavenging activity after 30 mins by spectrophotometric analysis; summary of the method: as §2
[6] = Antioxidant activity assessed as hydrogen peroxide scavenging activity at 100 ug/ml relative to control
[7] = Antioxidant activity assessed as nitric oxide scavenging activity at 100 ug/ml after 150 mins by Griess method relative to control; summary of the method: as §1
[8] = Antioxidant activity assessed as hydrogen peroxide scavenging activity at 75 ug/ml relative to control
[9] = tested on: Radical scavenging activity; assay: Antioxidant activity assessed as DPPH free radical scavenging activity at 100 ug/ml after 30 mins by spectrophotometric analysis relative to control; summary of the method: as §2
[10] = Antioxidant activity assessed as nitric oxide scavenging activity at 50 ug/ml after 150 mins by Griess method relative to control; summary of the method: as §1

| Structure (SMILES) | Activity [1] | inhibition [2] | Activity [3] | inhibition [4] | IC50 [5] | Activity [6] | Activity [7] | Activity [8] | inhibition [9] | Activity [10] |
| --- | --- | --- | --- | --- | --- | --- | --- | --- | --- | --- |
| O=S(=O)(CC1=NCCO1)c1c(-c2ccc(Cl)cc2)nn(-c2ccccc2)c1-c1ccc(Cl)cc1 | inactive | inactive | inactive | inactive | Not Active | inactive | inactive | inactive | inactive | inactive |
| O=S(=O)(CC1=NCCS1)C1C(c2ccc(Cl)cc2)=NOC1c1ccc(Cl)cc1 (stereo not given) | inactive | inactive | inactive | inactive | Not Active | inactive | inactive | inactive | inactive | inactive |
| Cc1ccc(-c2c[nH]nc2S(=O)(=O)CC2=NCCS2)cc1 | inactive | inactive | inactive | inactive | Not Active | inactive | inactive | inactive | inactive | inactive |
| COc1ccc(C2=NOC(c3ccc(C)cc3)C2S(=O)(=O)CC2=NCCS2)cc1 (stereo not given) | 54.1% | 50.6% | 47.5% | 46.8% | 85.38 µg/mL (≈ 198 µM) | 52.6% | 59.6% | 49.7% | 58.6% | 48.6% |
| Cc1ccc(-c2c[nH]nc2S(=O)(=O)CC2=NCCO2)cc1 | 63.5% | 63.7% | 60.7% | 59.8% | 72.51 µg/mL (≈ 237 µM) | 65.5% | 65.2% | 62% | 69% | 59.4% |
| Cc1ccc(C2CNN=C2S(=O)(=O)CC2=NCCO2)cc1 (stereo not given) | 49.7% | 43.6% | 41.3% | 38.7% | 100.44 µg/mL (≈ 327 µM) | 46.8% | 51.4% | 42.1% | 49.8% | 45.9% |
| O=S(=O)(CC1=NCCS1)c1n[nH]cc1-c1ccccc1 | inactive | inactive | inactive | inactive | Not Active | inactive | inactive | inactive | inactive | inactive |
| O=S(=O)(CC1=NCCS1)C1C(c2ccccc2)=NOC1c1ccccc1 (stereo not given) | inactive | inactive | inactive | inactive | Not Active | inactive | inactive | inactive | inactive | inactive |
| O=S(=O)(CC1=NCCO1)c1c(-c2ccccc2)noc1-c1ccccc1 | 57.3% | 65.8% | 57.2% | 61.6% | 69.47 µg/mL (≈ 189 µM) | 60.1% | 62.1% | 58.1% | 72% | 56.7% |
| COc1ccc(C2=NN(c3ccccc3)C(c3ccc(C)cc3)C2S(=O)(=O)CC2=NCCO2)cc1 (stereo not given) | 64.9% | 70.2% | 62.5% | 64.4% | 67.74 µg/mL (≈ 138 µM) | 67.7% | 70.5% | 64.3% | 73.8% | 59.1% |
